Shown are actives, neighbours in structure and some others; about 1.9% of the full set was active somewhere.
HIF act – HIF pathway transcriptional activators, primary screen, cell-based, U2OS HRE-luciferase, luminescence; U2OS HRE-luciferase reporter; normalized: DMSO 0%, desferrioxamine 100%; activation, % at 7.5 µM (by protocol); 300,000 compounds, 0.32% hits;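 active = mean activation of at least 10% of the iron chelator positive control signal, with at least half of replicates also reaching 10%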
proCasp3 act – activators of human procaspase-3 D3A mutant, primary screen, biochemical, absorbance, PC-3 D3A mutant, single concentration | Caspase-3 (Homo sapiens), P42574 | recombinant procaspase-3 D3A, Ac-DEVD-pNA absorbance 405 nm | activation, % at 8.5 µM | 330,000 compounds, 0.11% hits | AID 463141, 2010;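 active = activation above the mean of all tested compounds plus 3 SD, cut at about 21% in these data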;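 also: 0% = DMSO alone and 100% = DMSO wells spiked with extra 5 µM PC-3 D3A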
Target sequence (P42574 whole entry D9A/D28A/D175A): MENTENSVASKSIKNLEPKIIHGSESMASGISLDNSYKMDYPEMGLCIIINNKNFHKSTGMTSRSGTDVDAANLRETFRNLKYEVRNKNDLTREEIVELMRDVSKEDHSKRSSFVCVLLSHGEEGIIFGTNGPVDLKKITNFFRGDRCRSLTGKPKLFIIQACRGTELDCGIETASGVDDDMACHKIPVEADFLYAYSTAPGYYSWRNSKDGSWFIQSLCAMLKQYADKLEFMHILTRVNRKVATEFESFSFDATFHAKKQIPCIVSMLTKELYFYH
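Assay system – Procaspase-3 D3A mutant · Benchmarks – DMSO low control, extra-enzyme high control · Technique – 405 nm absorbance of p-nitroaniline, reads at 0 and 120 min · Doses – 8.5 µM nominal · Measure – % activation between DMSO and enzyme-spiked controls · Also added – Ac-DEVD-pNA chromogenic peptide substrate · Schedule – 1 h compound preincubation, 2 h substrate hydrolysis at 25 °C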
Neddyl block – inhibitors of cullin neddylation, primary screen, biochemical, TR-FRET, uHTS, NAE and Ubc12. NEDD8-conjugating enzyme Ubc12 (Homo sapiens) + NEDD8-activating enzyme E1 regulatory …. inhibition, % at 25 µM. 360,000 compounds, 0.58% hits. AID 651699, 2012; in the data active = inhibition above about 36%
proCasp7 act – procaspase-7 activators, primary screen, counter-screen for procaspase-3 activator project, biochemical, absorbance, HTS, human; activation, % at 8.5 µM; Caspase-7 (Homo sapiens), P55210; 330,000 compounds, 0.093% hits; AID 463210, 2010; recombinant procaspase-7, Ac-DEVD-pNA absorbance 405 nm; D23A/D198A/D206A triple mutant, cannot self-cleave; scale: DMSO 0, 5 µM enzyme 100;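 active = percent activation above the screen-wide mean plus 3 SD, cut at about 25% in these data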
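Assay system: Uncleavable procaspase-7 mutant enzyme / Input: 2 µM procaspase-7 mutant as dispensed / Dosing: single nominal 8.5 µM compound dose, 0.8% DMSO final / Timing: 1 h enzyme–compound preincubation and 2 h substrate reaction, both 25 °C / Detection: p-Nitroaniline absorbance at 405 nm, read at 0 and 120 min / Replication: singlicate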
Calb FLC – C. albicans growth inhibition with fluconazole, primary screen, CaCi-2 strain, Alamar Blue fluorescence; C. albicans CaCi-2 (fluconazole-resistant clinical isolate) + fluconazole, 48 h; growth inhibition, % (test concentration not listed); 300,000 compounds, 0.57% hits; AID 1979, 2009;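 active = growth inhibition above about 58% in most replicates, limit read from the data, passing the limit was not always enough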;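 also: all wells also contain fluconazole at 8 µg/ml as a sub-toxic cotreatment; 0% = median of DMSO wells and 100% = median of geldanamycin control wells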
GAA850 FXN act – FXN promoter activators, primary screen, cell-based, luciferase luminescence, HEK293 lucGAA850; activation, % at 6 µM; 360,000 compounds, 0.56% hits; HEK293 lucGAA850 FXN promoter luciferase reporter, 24 h; percent of 10 µM SAHA response;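 active = activation above the average of all compounds screened plus 3 SD, cutoff fixed separately per campaign, cut at about 7.5% in these data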;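 also: 0% = DMSO wells and 100% = 10 µM SAHA wells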
GAA30 FXN cntr – GAA30 FXN promoter activators, confirmation, counter-screen for GAA850 frataxin promoter activator project, cell-based, luminescence, HEK293, lucGAA30, triplicate. activation, % at 6 µM. shares compounds with GAA850 FXN act. HEK293 lucGAA30 FXN promoter luciferase, 24 h; DMSO = 0%, 5 µM ipriflavone = 100%. AID 588350, 2011. 1,900 compounds, 66% hits;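 active = mean activation above the mean of solvent-only control wells plus 3 SD, cut at about 22% in these data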;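 also: counterscreen of GAA850 promoter hits where activity marks nonselective or luminescence artifacts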
FXN GAA850 conf – FXN GAA850 promoter activators in reporter cells, confirmation, cell-based, luminescence, HEK293 lucGAA850, triplicate; activation, % at 6 µM; shares compounds with GAA850 FXN act; AID 588351, 2011; HEK293 lucGAA850 FXN promoter luciferase reporter, 24 h; 100% = activation by SAHA; 1,900 compounds, 86% hits;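 active = mean activation above a set limit taken from the primary screen, cut at about 8% in these data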;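 also: 0% = DMSO wells and 100% = 10 µM SAHA wells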
An asterisk follows results filed as active; . = no result given.

SMILES	HIF act	proCasp3 act	Neddyl block	proCasp7 act	Calb FLC	GAA850 FXN act	GAA30 FXN cntr	FXN GAA850 conf
O=Nc1c(O)n(Cc2ccccc2)c2ccccc12	0	-7	-31	10	-19	-1	.	.
CCN1C(=O)c2cccc3c(S(=O)(=O)NCCc4c[nH]c5ccccc45)ccc1c23	0	-11	22	-10	38	-3	.	.
Nc1[nH]c(C(=O)c2ccccc2)c(-c2ccccc2Br)c1C(=O)NCc1ccc(-c2ccccc2)cc1	.	.	-11	.	.	.	.	.
CCOC(=O)C1(C)CCCN(C(=O)c2ccc(C)c(F)c2)C1 (stereo not drawn)	.	.	0	.	.	-1	.	.
N#CCSc1ccc(-c2nc3ccccc3[nH]2)cn1	3	5	30	2	9	7.8*	85*	27*
O=C(O)c1ccccc1NN=C1CCCCC1	3	-3	1	0	-3	9.0*	38*	7
Cc1cccc(CN2CCN(C3CN(Cc4ccc(F)cc4)S(=O)(=O)C3)CC2)c1 (stereo not drawn)	.	.	-2	.	.	.	.	.
Cc1ccc2nc(-c3ccc(NC(=O)COC(=O)c4cncc(Br)c4)cc3)sc2c1	1	.	-53	.	1	8.4*	107*	29*
Cc1cc(-c2cc(C(=O)NCc3ccccc3)on2)nc(S(C)(=O)=O)n1	0	10	-25	7	2	9.7*	50*	26*
O=[N+]([O-])c1ccc(Cl)c(-c2ccc(/C=N/c3c(-c4ccco4)nc4ccccn34)o2)c1	0	-3	14	-10	-2	-1	.	.
CC(C)COC(=O)N1CCCCC1c1cc(C(=O)N2CCOCC2)no1 (stereo not drawn)	.	.	-2	.	.	0	.	.
Cc1cc(C)c2c(NC(=S)NC(=O)c3ccccc3)nn(C)c2n1	-1	8	0	5	26	-1	.	.
CCC12C(=O)C(CC)(C(c3ccccc3)=C1c1ccccc1)[C@@H]1C(=O)N(c3ccccc3)C(=O)C12 (stereo partly drawn)	0	0	4	-5	0	11*	20	11*
COc1cc2c(c(OCC(=O)NC(C)C)c1)C(=O)O[C@@H](C)CCCC(=O)CCCCC2	-1	3	0	-4	0	12*	23*	9.8*
COc1ccc(C(=O)Cn2cnc3ccccc3c2=O)c(OC)c1	3	.	0	.	13	7.7*	57*	24*
Cc1ccccc1OCC(=O)Nc1ccccc1-c1ccccc1NC(=O)COc1ccccc1C	-23	2	3	-6	3	15*	15	11*

From PubChem BioAssay
